This passage reports IC50 results from ChEMBL document CHEMBL4627281, “A small molecule inhibitor of PCSK9 that antagonizes LDL receptor binding via interaction with a cryptic PCSK9 binding groove” (Bioorg Med Chem, 2020).

Assay [1] deals with PCSK9/LDLR (Homo sapiens, UniProt Q8NBP7). As to the kind of experiment: Inhibition of recombinant human His-tagged PCSK9 interaction with recombinant LDLR AB domain (unknown origin) measured after 3 hrs by horseradish peroxidase-coupled TMB substrate based spectrophotometry. The format is protein assay. A digest of the protocol:
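ELISA plates pre-coated with LDLR-EGF-AB domain. Compounds serially diluted from 10 mM DMSO stocks in reaction buffer, with 7 ng His-tagged human PCSK9 added, 3 h at room temperature with shaking. Binding detected with biotinylated anti-His antibody (1 h), then HRP-streptavidin (20 min), then substrate (15 min); absorbance read at 450/540 nm. IC50 taken from the % inhibition curve.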

Assay [2] addresses Mast/stem cell growth factor receptor Kit (Homo sapiens, UniProt P10721). Put plainly: Inhibition of recombinant human N-terminal GST-tagged c-Kit (544 to end residues) expressed in baculovirus infected Sf21 insect cells using FAM-labelled P22 peptide as substrate preincubated for 10 mins followed by substrate addition and measured after 1 hr in presence of ATP by fluorescence assay.

Assay [3] addresses Tyrosine-protein kinase ABL1 (Homo sapiens, UniProt P00519). Put plainly: Inhibition of recombinant human N-terminal His-tagged Abl (2 to 1130 residues) expressed in baculovirus expression system using FAM-labelled P2 peptide as substrate preincubated for 10 mins followed by substrate addition and measured after 1 hr in presence of ATP by fluorescence assay.
Assay [4] addresses Platelet-derived growth factor receptor beta (Homo sapiens, UniProt P09619). As to the kind of experiment: Inhibition of recombinant human N-terminal GST-tagged PDGFRbeta cytoplasmic domain (557 to 1106 residues) expressed in baculovirus expression system using FAM-labelled P22 peptide as substrate preincubated for 10 mins followed by substrate addition and measured after 1 hr in presence of ATP by fluorescence assay.

For assay [5], the target named is Proto-oncogene tyrosine-protein kinase Src (Homo sapiens, UniProt P12931). Put plainly: Inhibition of recombinant human full-length N-terminal GST-tagged SRC (1 to 536 residues) expressed in baculovirus expression system using FAM-labelled P4 peptide as substrate preincubated for 10 mins followed by substrate addition and measured after 1 hr in presence of ATP by fluorescence assay.

Chain of PCSK9/LDLR (Q8NBP7 31-152 limits assumed): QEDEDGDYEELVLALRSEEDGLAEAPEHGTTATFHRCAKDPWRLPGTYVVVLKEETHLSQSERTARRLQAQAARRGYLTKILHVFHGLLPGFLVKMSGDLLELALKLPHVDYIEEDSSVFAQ
Chain of PCSK9/LDLR (Q8NBP7 153-692 limits assumed): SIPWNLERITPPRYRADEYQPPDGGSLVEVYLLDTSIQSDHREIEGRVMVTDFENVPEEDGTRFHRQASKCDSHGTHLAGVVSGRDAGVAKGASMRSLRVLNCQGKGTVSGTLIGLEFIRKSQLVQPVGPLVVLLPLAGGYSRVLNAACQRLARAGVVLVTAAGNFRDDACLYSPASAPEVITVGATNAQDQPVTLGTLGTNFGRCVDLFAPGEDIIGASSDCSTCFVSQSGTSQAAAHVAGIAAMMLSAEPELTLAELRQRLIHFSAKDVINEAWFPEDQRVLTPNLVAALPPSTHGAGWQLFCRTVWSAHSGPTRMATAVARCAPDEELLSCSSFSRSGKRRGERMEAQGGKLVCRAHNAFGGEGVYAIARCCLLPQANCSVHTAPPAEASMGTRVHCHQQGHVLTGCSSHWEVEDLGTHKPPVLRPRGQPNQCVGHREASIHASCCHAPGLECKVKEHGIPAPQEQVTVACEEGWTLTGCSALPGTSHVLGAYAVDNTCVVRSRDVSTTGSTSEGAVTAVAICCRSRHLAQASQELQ
Chain of PCSK9/LDLR (P01130 22-860 partner limits assumed): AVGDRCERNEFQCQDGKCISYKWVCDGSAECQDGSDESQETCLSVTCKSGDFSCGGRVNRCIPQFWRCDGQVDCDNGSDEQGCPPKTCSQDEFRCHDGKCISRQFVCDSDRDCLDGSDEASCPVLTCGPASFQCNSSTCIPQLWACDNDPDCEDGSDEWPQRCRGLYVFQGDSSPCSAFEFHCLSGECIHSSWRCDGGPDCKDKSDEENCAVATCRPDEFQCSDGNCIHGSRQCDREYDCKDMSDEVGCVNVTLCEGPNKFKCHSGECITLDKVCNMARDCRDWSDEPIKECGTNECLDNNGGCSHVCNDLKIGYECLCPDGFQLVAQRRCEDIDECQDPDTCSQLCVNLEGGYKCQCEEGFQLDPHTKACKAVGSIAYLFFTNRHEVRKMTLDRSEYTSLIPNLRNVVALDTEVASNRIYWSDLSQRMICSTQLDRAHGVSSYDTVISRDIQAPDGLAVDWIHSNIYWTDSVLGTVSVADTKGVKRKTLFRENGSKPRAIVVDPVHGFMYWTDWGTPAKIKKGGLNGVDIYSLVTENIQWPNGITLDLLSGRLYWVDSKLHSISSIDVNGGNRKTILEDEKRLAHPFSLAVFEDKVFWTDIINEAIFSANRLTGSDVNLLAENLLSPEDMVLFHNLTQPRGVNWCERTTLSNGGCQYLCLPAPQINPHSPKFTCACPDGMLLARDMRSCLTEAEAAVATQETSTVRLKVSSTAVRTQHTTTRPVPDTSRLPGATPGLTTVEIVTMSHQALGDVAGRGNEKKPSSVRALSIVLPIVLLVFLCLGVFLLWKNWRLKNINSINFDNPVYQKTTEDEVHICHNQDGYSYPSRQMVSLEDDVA
Chain of Platelet-derived growth factor receptor beta (P09619 whole entry, the tested form may be a part): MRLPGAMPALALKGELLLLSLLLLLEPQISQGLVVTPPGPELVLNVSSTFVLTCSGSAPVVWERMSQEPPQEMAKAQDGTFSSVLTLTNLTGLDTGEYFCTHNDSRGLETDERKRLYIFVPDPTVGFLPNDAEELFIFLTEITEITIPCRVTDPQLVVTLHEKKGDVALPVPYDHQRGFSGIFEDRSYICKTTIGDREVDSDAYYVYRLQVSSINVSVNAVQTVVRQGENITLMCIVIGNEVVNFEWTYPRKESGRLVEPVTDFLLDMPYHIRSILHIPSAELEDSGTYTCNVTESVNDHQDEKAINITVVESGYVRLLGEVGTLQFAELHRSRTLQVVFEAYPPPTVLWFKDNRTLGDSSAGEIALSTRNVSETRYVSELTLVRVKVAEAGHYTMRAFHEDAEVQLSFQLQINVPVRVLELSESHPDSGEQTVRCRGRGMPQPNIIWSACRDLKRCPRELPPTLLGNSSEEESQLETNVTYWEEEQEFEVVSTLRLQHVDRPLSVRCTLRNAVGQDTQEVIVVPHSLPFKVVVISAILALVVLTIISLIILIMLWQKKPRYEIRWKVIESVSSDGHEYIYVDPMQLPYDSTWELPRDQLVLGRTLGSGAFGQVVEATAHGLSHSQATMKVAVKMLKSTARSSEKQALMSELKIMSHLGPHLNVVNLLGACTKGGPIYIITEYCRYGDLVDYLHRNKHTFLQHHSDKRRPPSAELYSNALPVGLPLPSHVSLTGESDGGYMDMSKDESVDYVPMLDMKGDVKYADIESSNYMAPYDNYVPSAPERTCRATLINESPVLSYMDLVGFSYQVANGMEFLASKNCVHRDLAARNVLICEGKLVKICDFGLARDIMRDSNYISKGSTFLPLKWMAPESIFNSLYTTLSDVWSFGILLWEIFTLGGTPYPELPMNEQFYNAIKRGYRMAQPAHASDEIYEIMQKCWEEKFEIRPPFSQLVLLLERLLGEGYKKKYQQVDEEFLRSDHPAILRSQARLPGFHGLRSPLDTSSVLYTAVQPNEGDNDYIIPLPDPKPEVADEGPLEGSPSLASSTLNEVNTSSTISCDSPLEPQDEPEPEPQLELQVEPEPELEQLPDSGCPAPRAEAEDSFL
Chain of Tyrosine-protein kinase ABL1 (P00519 whole entry, the tested form may be a part): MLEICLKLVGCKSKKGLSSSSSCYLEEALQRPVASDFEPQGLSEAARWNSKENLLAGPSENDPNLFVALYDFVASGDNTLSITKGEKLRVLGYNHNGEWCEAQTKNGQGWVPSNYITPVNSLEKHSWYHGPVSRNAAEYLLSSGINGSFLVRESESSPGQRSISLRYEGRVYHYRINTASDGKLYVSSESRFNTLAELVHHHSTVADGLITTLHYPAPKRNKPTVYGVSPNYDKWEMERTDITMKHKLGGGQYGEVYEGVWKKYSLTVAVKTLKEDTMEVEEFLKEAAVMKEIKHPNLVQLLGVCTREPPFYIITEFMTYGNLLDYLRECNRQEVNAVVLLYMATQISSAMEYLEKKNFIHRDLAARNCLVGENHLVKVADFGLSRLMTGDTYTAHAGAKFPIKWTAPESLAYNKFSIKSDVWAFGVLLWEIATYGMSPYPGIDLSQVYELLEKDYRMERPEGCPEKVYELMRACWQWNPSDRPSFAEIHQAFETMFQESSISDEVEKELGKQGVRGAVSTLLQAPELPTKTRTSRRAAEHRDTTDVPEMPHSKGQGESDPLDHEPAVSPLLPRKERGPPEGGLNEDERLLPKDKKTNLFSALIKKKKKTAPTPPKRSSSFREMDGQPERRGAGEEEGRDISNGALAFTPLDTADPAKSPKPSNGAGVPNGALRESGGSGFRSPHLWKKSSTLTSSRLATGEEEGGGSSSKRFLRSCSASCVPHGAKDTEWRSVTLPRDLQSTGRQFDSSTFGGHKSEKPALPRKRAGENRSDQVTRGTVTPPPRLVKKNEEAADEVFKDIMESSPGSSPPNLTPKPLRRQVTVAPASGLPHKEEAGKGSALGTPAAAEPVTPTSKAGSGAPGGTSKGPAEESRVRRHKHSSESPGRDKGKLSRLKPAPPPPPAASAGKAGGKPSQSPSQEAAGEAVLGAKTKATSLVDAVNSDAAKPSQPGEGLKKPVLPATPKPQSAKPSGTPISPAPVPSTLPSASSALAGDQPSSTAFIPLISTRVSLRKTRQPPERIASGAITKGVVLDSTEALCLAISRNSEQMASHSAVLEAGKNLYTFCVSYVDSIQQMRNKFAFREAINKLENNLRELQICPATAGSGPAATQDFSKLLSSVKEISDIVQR
Chain of Mast/stem cell growth factor receptor Kit (P10721 whole entry): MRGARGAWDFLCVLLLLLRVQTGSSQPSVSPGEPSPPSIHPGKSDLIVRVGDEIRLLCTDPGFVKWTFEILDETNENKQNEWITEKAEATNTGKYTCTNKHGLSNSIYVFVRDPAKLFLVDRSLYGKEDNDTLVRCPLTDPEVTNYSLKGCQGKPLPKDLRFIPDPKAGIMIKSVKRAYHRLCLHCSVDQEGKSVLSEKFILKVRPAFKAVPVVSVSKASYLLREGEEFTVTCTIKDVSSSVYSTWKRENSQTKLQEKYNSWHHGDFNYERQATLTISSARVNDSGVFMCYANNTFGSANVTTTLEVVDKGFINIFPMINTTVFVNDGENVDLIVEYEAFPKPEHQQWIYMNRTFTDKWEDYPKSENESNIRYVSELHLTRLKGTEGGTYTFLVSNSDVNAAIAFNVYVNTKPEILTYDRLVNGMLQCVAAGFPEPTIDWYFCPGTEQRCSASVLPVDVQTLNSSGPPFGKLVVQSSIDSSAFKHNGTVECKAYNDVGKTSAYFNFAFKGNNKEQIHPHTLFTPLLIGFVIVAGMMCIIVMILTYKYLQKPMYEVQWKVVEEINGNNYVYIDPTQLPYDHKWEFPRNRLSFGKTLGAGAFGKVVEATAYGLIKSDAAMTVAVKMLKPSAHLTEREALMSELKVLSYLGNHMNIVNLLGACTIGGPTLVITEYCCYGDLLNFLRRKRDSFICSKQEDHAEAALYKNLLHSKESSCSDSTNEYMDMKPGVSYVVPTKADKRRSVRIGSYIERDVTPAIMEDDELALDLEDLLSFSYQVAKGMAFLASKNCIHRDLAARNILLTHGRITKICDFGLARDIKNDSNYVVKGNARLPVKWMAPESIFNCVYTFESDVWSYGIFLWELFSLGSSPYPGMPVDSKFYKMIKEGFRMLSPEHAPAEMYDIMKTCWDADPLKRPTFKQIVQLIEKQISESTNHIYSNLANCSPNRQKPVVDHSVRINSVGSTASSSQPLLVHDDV

For `Cc1cn(-c2cc(CN3CCCC[C@H]3C(N)=O)cc(NC(=O)c3ccc(C)c(Nc4nccc(-c5ccc(F)cc5)n4)c3)c2)cn1`, the IC50 in assay [1] is 2.57 µM; in assay [2] it was 9.87 µM; in assay [3], more than 10 µM; in assay [4] it was more than 10 µM; in assay [5] it was more than 10 µM.
For `CCCCc1cc(NC(=O)c2ccc(C)c(Nc3nccc(-c4ccccc4)n3)c2)cc(-n2cnc(C)c2)c1`, the IC50 in assay [1] was 7.41 µM; in assay [2], 0.302 µM; in assay [4], more than 10 µM; in assay [5], more than 10 µM.
As for `Cc1ccc(C(=O)Nc2cccc(N3CCN(C)CC3)c2)cc1Nc1nccc(-c2ccc(F)cc2)n1`, the IC50 was 3.29 µM in assay [1]; 0.093 µM in assay [2]; more than 10 µM in assay [3]; more than 10 µM in assay [4]; more than 10 µM in assay [5].
For `Cc1cn(-c2cc(NC(=O)c3ccc(C)c(Nc4nccc(-c5ccc(F)cc5)n4)c3)cc(N3CCOCC3)c2)cn1`, the IC50 in assay [1] was 40.1 µM; in assay [2], 0.79 µM; in assay [3], more than 10 µM; in assay [4], more than 10 µM; in assay [5] it was more than 10 µM.
As to `Cc1cc(-c2cc(NC(=O)c3ccc(C)c(Nc4nccc(-c5ccc(F)cc5)n4)c3)cc(N3CCN(C)CC3)c2)on1`, the IC50 in assay [1] is 10.7 µM; in assay [2] it was 3.1 µM; in assay [3] it was more than 10 µM; in assay [4], 5.52 µM; in assay [5] it was more than 10 µM.
Regarding `Cc1cn(-c2cc(/C=C/C(=O)O)cc(NC(=O)c3ccc(C)c(Nc4nccc(-c5ccccc5)n4)c3)c2)cn1`, the IC50 in assay [1] is 11.3 µM; in assay [2] it was 2.77 µM; in assay [3], more than 10 µM; in assay [4] it was more than 10 µM; in assay [5], more than 10 µM.
Regarding `Cc1cn(-c2cc(NC(=O)c3ccc(C)c(Nc4nccc(-c5ccccc5)n4)c3)cc(C(F)(F)F)c2)cn1`, the IC50 in assay [1] is 8.4 µM; in assay [2], 0.592 µM; in assay [4], 2.48 µM; in assay [5] it was more than 10 µM.
For `Cc1cn(-c2cc(CN3CCCC[C@H]3C(=O)O)cc(NC(=O)c3ccc(C)c(Nc4nccc(-c5ccc(F)cc5)n4)c3)c2)cn1`, the half-maximal inhibitory concentration (IC50) in assay [1] was 14 µM; in assay [2], more than 10 µM; in assay [3], more than 10 µM; in assay [4], more than 10 µM; in assay [5], more than 10 µM.
For `Cc1ccc(C(=O)Nc2cc(N3CCN(C)CC3)cc(-n3cnc(C)c3)c2)cc1`, the IC50 in assay [1] was 26.3 µM; in assay [2], more than 10 µM; in assay [3], more than 10 µM; in assay [4], more than 10 µM; in assay [5], more than 10 µM.
Take `Cc1cn(-c2cc(NC(=O)c3ccc(C)c(Nc4nccc(-c5cccnc5)n4)c3)cc(C(F)(F)F)c2)cn1` [NILOTINIB]: the IC50 in assay [1] is 9.8 µM.
Regarding `Cc1cn(-c2cc(CCC(=O)O)cc(NC(=O)c3ccc(C)c(Nc4nccc(-c5ccccc5)n4)c3)c2)cn1`, the IC50 is 9.28 µM in assay [1]; 0.347 µM in assay [2]; more than 10 µM in assay [3]; more than 10 µM in assay [4]; more than 10 µM in assay [5].
